Values belong to the compound of their own block, whether it stands above or below them.
Assays:
[1] = system: Rattus norvegicus; experiment: Biodistribution of I-125 labeled compound in rat brain to blood ratio, 1 hr after intravenous injection. value expressed in % dose per gram ratio; format: ADME, organism-based
Summary of the method: (§1)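 Rats given I-125 diamine iv; tissue activity at 2 min or 1 h compared with diluted injected-dose aliquots. % dose per gram approximated as % dose per organ divided by mean organ weight (brain 1.65 g; blood 18 g). Ratio taken from the per-gram values.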

[2] = system: Rattus norvegicus; experiment: Biodistribution of I-125 labeled compound in rat brain to blood ratio, 2 m in after intravenous injection. value expressed in % dose per gram ratio; format: ADME, organism-based; summary of the method: as §1
[3] = system: Rattus norvegicus; experiment: Biodistribution of I-125 labeled compound in rat thyroid, 1 hr after intravenous injection. value expressed in average % dose per organ; value may range from 0.18 to 0.25; format: ADME, organism-based, Thyroid gland; settings: in vivo
[4] = system: Rattus norvegicus; experiment: Biodistribution of I-125 labeled compound in rat muscle, 1 hr after intravenous injection. value expressed in average % dose per organ; value may range from 11.9 to 16.0; format: ADME, organism-based, Muscle tissue; settings: in vivo
[5] = system: Rattus norvegicus; experiment: Biodistribution of I-125 labeled compound in rat blood, 1 hr after intravenous injection. value expressed in average % dose per organ; value may range from 1.13 to 1.60; format: ADME, organism-based; settings: in vivo
[6] = system: Rattus norvegicus; experiment: Biodistribution of I-125 labeled compound in rat liver, 2 min after intravenous injection. value expressed in average % dose per organ; value may range from 8.10 to 8.95; format: ADME, organism-based; settings: in vivo
[7] = system: Rattus norvegicus; experiment: Biodistribution of I-125 labeled compound in rat heart, 2 min after intravenous injection. value expressed in average % dose per organ; value may range from 1.95 to 2.54; format: ADME, organism-based; settings: in vivo
[8] = system: Rattus norvegicus; experiment: Biodistribution of I-125 labeled compound in rat thyroid, 2 min after intravenous injection. value expressed in average % dose per organ; value may range from 0.13 to 0.20; format: ADME, organism-based, Thyroid gland; settings: in vivo
[9] = system: Rattus norvegicus; experiment: Biodistribution of I-125 labeled compound in rat brain, 1 hr after intravenous injection. value expressed in average % dose per organ; value may range from 1.39 to 1.47; format: ADME, organism-based; settings: in vivo
[10] = system: Rattus norvegicus; experiment: Biodistribution of I-125 labeled compound in rat blood, 2 min after intravenous injection. value expressed in average % dose per organ; value may range from 4.84 to 5.25; format: ADME, organism-based; settings: in vivo
[11] = system: Rattus norvegicus; experiment: Biodistribution of I-125 labeled compound in rat heart, 1 hr after intravenous injection. value expressed in average % dose per organ; value may range from 1.54 to 1.76; format: ADME, organism-based; settings: in vivo
[12] = system: Rattus norvegicus; experiment: Biodistribution of I-125 labeled compound in rat liver, 1 hr after intravenous injection. value expressed in average % dose per organ; value may range from 8.10 to 10.6; format: ADME, organism-based; settings: in vivo
[13] = The protein binding ability of compound was expressed in Percent free; format: ADME; settings: read-out: % free
Summary of the method: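 Binding to pooled human serum was measured by equilibrium dialysis. 0.4 mL serum and 0.4 mL 0.15 M phosphate buffer, pH 7.4, were separated by a membrane, and 0.025 μCi radiolabeled diamine was added on the buffer side. Cells were rotated at 37 °C for 18 h, and aliquots from both sides were weighed and counted. % free = buffer/serum radioactivity concentration ratio × 100. The membrane was also counted.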

[14] = system: Rattus norvegicus; experiment: Biodistribution of I-125 labeled compound in rat lungs, 1 hr after intravenous injection. value expressed in average % dose per organ; value may range from 14.0 to 17.9; format: ADME, organism-based, Lung; settings: in vivo
[15] = system: Rattus norvegicus; experiment: Biodistribution of I-125 labeled compound in rat muscle, 2 min after intravenous injection. value expressed in average % dose per organ; value may range from 7.52 to 9.77; format: ADME, organism-based, Muscle tissue; settings: in vivo
[16] = system: Rattus norvegicus; experiment: Biodistribution of I-125 labeled compound in rat lungs, 2 min after intravenous injection. value expressed in average % dose per organ; value may range from 36.9 to 42.9; format: ADME, organism-based, Lung; settings: in vivo
[17] = system: Rattus norvegicus; experiment: Biodistribution of I-125 labeled compound in rat brain, 2 min after intravenous injection. value expressed in average % dose per organ; value may range from 1.28 to 1.56; format: ADME, organism-based; settings: in vivo
[18] = species on record: Rattus norvegicus; experiment: Distribution coefficient at pH 7.4 in rat; format: ADME, organism-based
Summary of the method: (§2)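 Octanol/buffer partition: I-125 labeled diamine mixed with 3 g each of 1-octanol and 0.1 M phosphate buffer at pH 7.0 or 7.4, vortexed 3× 1 min, centrifuged 5 min. Two 0.5 g samples of each layer counted. Value is cpm/g octanol over cpm/g buffer, usually repeated three times.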

[19] = species on record: Rattus norvegicus; experiment: Distribution coefficient at pH 7.0 in rat; format: ADME, organism-based; summary of the method: as §2
[20] = system: Rattus norvegicus; experiment: Biodistribution of I-125 labeled compound in rat heart, 1 hr after intravenous injection. value expressed in average % dose per organ; format: ADME, organism-based; settings: in vivo
[21] = system: Rattus norvegicus; experiment: Biodistribution of I-125 labeled compound in rat blood, 1 hr after intravenous injection. value expressed in average % dose per organ; format: ADME, organism-based; settings: in vivo
[22] = system: Rattus norvegicus; experiment: Biodistribution of I-125 labeled compound in rat lungs, 2 min after intravenous injection. value expressed in average % dose per organ; format: ADME, organism-based, Lung; settings: in vivo
[23] = system: Rattus norvegicus; experiment: Biodistribution of I-125 labeled compound in rat lungs, 1 hr after intravenous injection. value expressed in average % dose per organ; format: ADME, organism-based, Lung; settings: in vivo
[24] = system: Rattus norvegicus; experiment: Biodistribution of I-125 labeled compound in rat thyroid, 2 min after intravenous injection. value expressed in average % dose per organ; format: ADME, organism-based, Thyroid gland; settings: in vivo
[25] = system: Rattus norvegicus; experiment: Biodistribution of I-125 labeled compound in rat brain to blood ratio, 2 min after intravenous injection. value expressed in % dose per gram ratio; format: ADME, organism-based; summary of the method: as §1
[26] = system: Rattus norvegicus; experiment: Biodistribution of I-125 labeled compound in rat liver, 1 hr after intravenous injection. value expressed in average % dose per organ; format: ADME, organism-based; settings: in vivo
[27] = system: Rattus norvegicus; experiment: Biodistribution of I-125 labeled compound in rat heart, 2 min after intravenous injection. value expressed in average % dose per organ; format: ADME, organism-based; settings: in vivo
[28] = system: Rattus norvegicus; experiment: Biodistribution of I-125 labeled compound in rat brain, 1 hr after intravenous injection. value expressed in average % dose per organ; format: ADME, organism-based; settings: in vivo
[29] = system: Rattus norvegicus; experiment: Biodistribution of I-125 labeled compound in rat brain, 2 min after intravenous injection. value expressed in average % dose per organ; format: ADME, organism-based; settings: in vivo
[30] = system: Rattus norvegicus; experiment: Biodistribution of I-125 labeled compound in rat blood, 2 min after intravenous injection. value expressed in average % dose per organ; format: ADME, organism-based; settings: in vivo
[31] = system: Rattus norvegicus; experiment: Biodistribution of I-125 labeled compound in rat liver, 2 min after intravenous injection. value expressed in average % dose per organ; format: ADME, organism-based; settings: in vivo
[32] = system: Rattus norvegicus; experiment: Biodistribution of I-125 labeled compound in rat muscle, 2 min after intravenous injection. value expressed in average % dose per organ; format: ADME, organism-based, Muscle tissue; settings: in vivo
[33] = system: Rattus norvegicus; experiment: Biodistribution of I-125 labeled compound in rat muscle, 1 hr after intravenous injection. value expressed in average % dose per organ; format: ADME, organism-based, Muscle tissue; settings: in vivo
[34] = system: Rattus norvegicus; experiment: Biodistribution of I-125 labeled compound in rat thyroid, 1 hr after intravenous injection. value expressed in average % dose per organ; format: ADME, organism-based, Thyroid gland; settings: in vivo

- Ratio [1]: 11.5%
- Ratio [2]: 2.96%
- Average dose per organ [3]: 0.22%
- Average dose per organ [4]: 13.3%
- Average dose per organ [5]: 1.33%
- Average dose per organ [6]: 8.65%
- Average dose per organ [7]: 2.15%
- Average dose per organ [8]: 0.16%
- Average dose per organ [9]: 1.43%
- Average dose per organ [10]: 5.05%
- Average dose per organ [11]: 1.68%
- Average dose per organ [12]: 9.74%
- fraction unbound [13]: 0.0762
- Average dose per organ [14]: 15.8%
- Average dose per organ [15]: 8.38%
- Average dose per organ [16]: 39.8%
- Average dose per organ [17]: 1.39%
- Distribution coefficient [18]: 389
- Distribution coefficient [19]: 77.4
SMILES: CCC(C)c1cc(I)cc(CNCCCN(C)C)c1O (stereo not drawn)

- Average dose per organ [20]: 1.33%
- Ratio [1]: 6.43%
- Average dose per organ [21]: 2.79%
- Average dose per organ [22]: 28.2%
- Average dose per organ [23]: 15.4%
- Average dose per organ [24]: 0.17%
- Ratio [25]: 4.31%
- Average dose per organ [26]: 7.38%
- Average dose per organ [27]: 3.16%
- Average dose per organ [28]: 1.67%
- Average dose per organ [29]: 1.67%
- fraction unbound [13]: 0.0607
- Average dose per organ [30]: 4.16%
- Average dose per organ [31]: 11.7%
- Average dose per organ [32]: 6.44%
- Average dose per organ [33]: 14.1%
- Average dose per organ [34]: 0.2%
- Distribution coefficient [18]: 1390
- Distribution coefficient [19]: 522
SMILES: CN(C)CCCNCc1cc(I)cc(C(C)(C)C)c1O

Source: ChEMBL document CHEMBL1122426, “Radioiodine-labeled N,N-dimethyl-N'-(2-hydroxy-3-alkyl-5-iodobenzyl)-1,3-propanediamines for brain perfusion imaging” (J Med Chem, 1983)
